Data from ChEMBL document CHEMBL1141217, “cycloSal-PMEA and cycloAmb-PMEA: potentially new phosphonate prodrugs based on the cycloSal-pronucleotide approach” (J Med Chem, 2005).
Activity calls are given as the source filed them. The rule behind the calls is not given here.

What was measured:
[1] = Half life in CEM/O cells; assay type: ADME, cell-based; settings: human, CEM/O cells (CCRF-CEM cell line)
In short: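 Triester (1.5 mM stock in DMSO) incubated with CEM cell extract plus MgCl2 (70 mM stock) for 8 h. Stopped with acidic methanol, 5 min at 0 °C, centrifuged and filtered; supernatant analysed by reversed-phase HPLC with UV at 250 nm.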

[2] = Chemical stability in phosphate buffer at pH 7.3; assay type: physicochemical; settings: read-out: Stability (converted)
In short: (§1)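 Triesters hydrolysed at 37 °C in phosphate buffer pH 7.3 or citrate buffer pH 2.0, with AZT as internal standard; final 0.96 mM triester, 24.8 mM buffer. Aliquots quenched with glacial acetic acid and frozen, then analysed by reversed-phase HPLC with UV at 250 nm. t1/2 from rate constants of starting-triester peak decay; mean of duplicates.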

[3] = Inhibitory activity against human acetyl cholinesterase
[4] = molecular target: Cholinesterase (Homo sapiens, UniProt P06276); test: Inhibitory activity against human butyryl cholinesterase
[5] = test system: CCRF-CEM; test: Cytotoxicity against CEM/O cells; assay type: functional; settings: Homo sapiens
[6] = Chemical stability in citrate buffer at pH 2.0; assay type: physicochemical; in short: as §1
[7] = test system: Human immunodeficiency virus 2; test: Antiviral potency against HIV2 in CEM/O cells; assay type: functional, organism-based; settings: Human immunodeficiency virus 2, CEM/O
In short: (§2)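 CEM cells at 4×10^5 cells/mL infected with HIV-1 or HIV-2 (ROD) at ~100 CCID50 per mL; virus stocks from infected MT-4 cell supernatants. Infected cells mixed with serial compound dilutions. After 4–5 days, giant cell formation scored microscopically; EC50 = concentration giving 50% protection.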

[8] = test system: Human immunodeficiency virus 1; test: Antiviral potency against HIV1 in CEM/O cells; assay type: functional, organism-based; settings: Human immunodeficiency virus 1, CEM/O; in short: as §2
[9] = LogP using HPLC method; assay type: physicochemical

Sequence of Cholinesterase (P06276 whole entry): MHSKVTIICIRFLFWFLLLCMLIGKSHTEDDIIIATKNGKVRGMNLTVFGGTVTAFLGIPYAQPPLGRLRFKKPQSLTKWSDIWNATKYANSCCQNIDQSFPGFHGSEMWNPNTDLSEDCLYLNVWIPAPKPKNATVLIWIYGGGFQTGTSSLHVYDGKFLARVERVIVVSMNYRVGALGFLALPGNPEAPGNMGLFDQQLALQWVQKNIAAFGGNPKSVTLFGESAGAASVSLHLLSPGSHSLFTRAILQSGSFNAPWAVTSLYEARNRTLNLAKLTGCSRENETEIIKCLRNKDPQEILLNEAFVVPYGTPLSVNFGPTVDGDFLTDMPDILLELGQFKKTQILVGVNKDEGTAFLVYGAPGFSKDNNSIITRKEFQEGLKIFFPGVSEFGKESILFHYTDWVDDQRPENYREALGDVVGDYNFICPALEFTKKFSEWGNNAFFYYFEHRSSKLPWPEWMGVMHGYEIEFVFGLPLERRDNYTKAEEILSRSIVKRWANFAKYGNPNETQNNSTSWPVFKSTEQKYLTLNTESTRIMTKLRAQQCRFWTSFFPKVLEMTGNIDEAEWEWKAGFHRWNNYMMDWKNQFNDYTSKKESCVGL

Row | Structure (SMILES) | half-life [1] [h] | half-life [2] [h] | Activity [3] | IC50 [4] [µM] | CC50 [5] [µM] | Stability [6] [h] | EC50 [7] [µM] | EC50 [8] [µM] | logP [9]
1 | Cc1cccc2c1OP(=O)(COCCn1cnc3c(N)ncnc31)OC2 (stereo unspecified) | 0.6 | 0.56 | inactive | > 50 |  |  |  |  | 
2 | Nc1ncnc2c1ncn2CCOCP1(=O)Nc2ccccc2CO1 (stereo unspecified) |  | 4 | inactive | > 50 | 183 | 9.6 | 21 | 20 | 0.23
3 | Nc1ncnc2c1ncn2CCOCP(=O)(O)O [ADEFOVIR] |  |  |  |  | 50 |  | 10 | 10 | 
4 | Nc1ncnc2c1ncn2CCOCP1(=O)OCc2ccccc2O1 (stereo unspecified) | 0.1 | 0.09 | inactive | > 50 |  |  |  |  | 
5 | Cc1cccc2c1NP(=O)(COCCn1cnc3c(N)ncnc31)OC2 (stereo unspecified) |  | 21.3 | inactive | > 50 | > 250 | 29 | 56 | 29 | 0.45
6 | CC(C)(C)c1cccc2c1OP(=O)(COCCn1cnc3c(N)ncnc31)OC2 (stereo unspecified) | 3 | 4.05 | inactive | > 50 | 29 | 23.7 | 4.5 | 3 | 0.47
7 | CC(C)(C)c1cc2c(c(C(C)(C)C)c1)OP(=O)(COCCn1cnc3c(N)ncnc31)OC2 (stereo unspecified) | 3 | 3.05 | inactive | > 50 | 17 | 9.6 | 5.3 | 5.5 | 1.72
8 | Nc1ncnc2c1ncn2CCOCP1(=O)Nc2cccc(F)c2CO1 (stereo unspecified) |  | 1.3 | inactive | > 50 | 244 |  | 26 | 28 | 0.49
9 | CC(C)(C)C(=O)OCOP(=O)(COCCn1cnc2c(N)ncnc21)OCOC(=O)C(C)(C)C [ADEFOVIR DIPIVOXIL] |  | 14.7 |  |  | 0.74 |  | 0.075 | 0.18 | 
